Laboratory results as given in ChEMBL document CHEMBL1667846, “Optimization of a novel class of benzimidazole-based farnesoid X receptor (FXR) agonists to improve physicochemical and ADME properties” (Bioorg Med Chem Lett, 2011).
≈ marks a conversion by molar mass, not a printed value.

Experiments:
[1] = Solubility of the compound in 0.05 M phosphate buffer at pH 6.5; assay type: physicochemical
[2] = Lipophilicity log D of the compound at pH 7.4; assay type: physicochemical; conditions: buffer
How it was run: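 Lipophilicity measured as log D at pH 7.4.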

[3] = Cmax in C57BL/6 mouse at 4 mg/kg, iv or 10 mg/kg, po; assay type: ADME, organism-based; conditions: in vivo
How it was run: (§1)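 Male C57BL/6 mice (4 mg/kg iv, 10 mg/kg po) and male Wistar rats (2 mg/kg iv, 5 mg/kg po), single doses. Oral vehicle was 7.5% gelatin in 0.62% aqueous NaCl. Intravenous vehicle was 30% N-methylpyrrolidinone in aqueous 100 mM TRIS buffer pH 8.5. Reported parameters were Cl, Cmax/dose, Vss, AUC/dose, t1/2 and oral bioavailability F.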

[4] = Volume of distribution at steady state in C57BL/6 mouse at 4 mg/kg, iv; assay type: ADME, organism-based; design: dose 4 mg/kg, route intravenous; conditions: in vivo, read-out: Vdss; how it was run: as §1
[5] = AUC in C57BL/6 mouse at 4 mg/kg, iv or 10 mg/kg, po; assay type: ADME, organism-based; conditions: plasma; how it was run: as §1
[6] = Oral bioavailability in C57BL/6 mouse at 4 mg/kg, iv or 10 mg/kg, po; assay type: ADME, organism-based; conditions: in vivo; how it was run: as §1
[7] = Cmax in Wistar rat at 2 mg/kg, iv or 5 mg/kg, po; assay type: ADME, organism-based; conditions: in vivo; how it was run: as §1
[8] = Volume of distribution at steady state in Wistar rat at 2 mg/kg, iv or 5 mg/kg, po; assay type: ADME, organism-based; conditions: in vivo, read-out: Vdss; how it was run: as §1
[9] = AUC in Wistar rat at 2 mg/kg, iv or 5 mg/kg, po; assay type: ADME, organism-based; conditions: plasma; how it was run: as §1
[10] = Oral bioavailability in Wistar rat at 2 mg/kg, iv or 5 mg/kg, po; assay type: ADME, organism-based; conditions: in vivo; how it was run: as §1

## Cc1cc(C(=O)O)ccc1NC(=O)[C@H](C1CCCCC1)n1c(-c2ccc(Cl)cc2)nc2cc(F)c(F)cc21
[1]
  solubility: 32 µg/mL (≈ 59.5 µM)
[2]
  logD: 2.83

## O=C(O)c1ccc(NC(=O)[C@H](C2CCCCC2)n2c(-c3ccc(Cl)cc3)nc3cc(F)c(F)cc32)c(F)c1
[1]
  solubility: 115 µg/mL (≈ 212 µM)
[2]
  logD: 2.66
[3]
  Cmax/dose: 205 ng/mL
[4]
  Vd: 1.24 L/kg
[5]
  AUC: 5430 ng·h/mL
[6]
  bioavailability: 33%
[7]
  Cmax/dose: 270 ng/mL
[8]
  Vd: 0.62 L/kg
[9]
  AUC: 3030 ng·h/mL
[10]
  bioavailability: 59%

## O=C(O)c1ccc(NC(=O)[C@H](C2CCCCC2)n2c(-c3ccc(Cl)cc3)nc3cc(F)c(F)cc32)cc1
[1]
  solubility: 88 µg/mL (≈ 168 µM)
[2]
  logD: 3.06

## O=C(NC1CCCCC1)[C@H](C1CCCCC1)n1c(-c2ccc(Cl)cc2)nc2cc(F)c(Cl)cc21
[1]
  solubility: < 1 µg/mL
[2]
  logD: > 4

## O=C(NC1CCCCC1)[C@H](C1CCCCC1)n1c(-c2ccc(Cl)cc2)nc2cc(F)c(F)cc21
[1]
  solubility: < 1 µg/mL
[2]
  logD: > 4

## O=C(N[C@H]1CC[C@H](O)CC1)[C@H](C1CCCCC1)n1c(-c2ccc(Cl)cc2)nc2cc(F)c(F)cc21
[1]
  solubility: 17 µg/mL (≈ 33.9 µM)
[2]
  logD: > 4

## O=C(N[C@H]1CC[C@H](C(=O)O)CC1)[C@H](C1CCCCC1)n1c(-c2ccc(Cl)cc2)nc2cc(F)c(F)cc21
[1]
  solubility: 395 µg/mL (≈ 745 µM)
[2]
  logD: 2.49

## O=C(O)c1ccc(NC(=O)[C@H](C2CCCCC2)n2c(-c3ccc(Cl)cc3)nc3cc(F)c(F)cc32)c(Cl)c1
[1]
  solubility: 51 µg/mL (≈ 91.3 µM)
[2]
  logD: 2.98

## O=C(Nc1ccc(OC2(C(=O)O)CC2)cc1F)[C@H](C1CCCCC1)n1c(-c2ccc(Cl)cc2)nc2cc(F)c(F)cc21
[1]
  solubility: 280 µg/mL (≈ 468 µM)
[2]
  logD: 2.32

## O=C(Nc1ccc(-c2nnn[nH]2)cc1F)[C@H](C1CCCCC1)n1c(-c2ccc(Cl)cc2)nc2cc(F)c(F)cc21
[1]
  solubility: 490 µg/mL (≈ 866 µM)
[2]
  logD: 2.96

## O=C(O)c1ccc(NC(=O)[C@H](C2CCCCC2)n2c(-c3ccc(Cl)cc3)nc3ccccc32)c(C(F)(F)F)c1
[1]
  solubility: 175 µg/mL (≈ 315 µM)
[2]
  logD: 2.34

## COc1ccc(-c2nc3cc(F)c(F)cc3n2[C@H](C(=O)N[C@H]2CC[C@H](C(=O)O)CC2)C2CCCCC2)c(OC)n1
[1]
  solubility: 465 µg/mL (≈ 835 µM)
[2]
  logD: 1.91
